Source: ChEMBL document CHEMBL2176995, “An oral sphingosine 1-phosphate receptor 1 (S1P(1)) antagonist prodrug with efficacy in vivo: discovery, synthesis, and evaluation” (J Med Chem, 2012)
The source made the active and inactive calls. The calls are words filed in the database; no cut-off is given here.

How the values were obtained:
Rattus norvegicus [1] = assay: Induction of capillary leakage in Lewis rat Evans blue dye lung leakage model at 30 mg/kg, po bid measured 6 hrs after 6 hrs relative to untreated control; type: organism-based; parameters: dose 30 mg/kg, route oral; settings: in vivo
How it was run: (§1)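 Male Lewis rats were gavaged twice daily with vehicle or 30 mg/kg in 30% PEG200/buffer. Evans blue dye (20 mg/2 mL NaCl/kg iv) was given under anesthesia at 5, 23 or 95 h. One hour later the rats were bled, lungs were perfused with saline, dried at 60 °C for 24 h, weighed, and dye was extracted in formamide (24 h, 37 °C). Thoracic fluid volume was also recorded.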

Rattus norvegicus [2] = assay: Toxicity in stringent Dark Agouti to Lewis rat heterotopic vascular heart allotransplantation model assessed as incidence of histopathological changes at 30 mg/kg, po bid coadministered with 10 mg/kg, bid sotrastaurin by hematoxylin and eosin staining; type: organism-based; settings: in vivo
How it was run: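 DA hearts grafted into rat recipients. Test agent 30 mg/kg po b.i.d. (in PEG200/water, pH 5 with 0.1 M HCl) plus the PKC inhibitor 10 mg/kg po b.i.d. (in D-glucose/PEG400/water/0.1 M HCl), started 3 days before transplantation. The study ended at rejection or a set end point. Grafts were formalin-fixed and paraffin-embedded, and 3 μm sections were stained with H&E and trichrome. Acute cellular rejection (0–3R), vasculopathy and fibrosis were scored; lungs were also examined.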

[3] = Stability in pH 10 buffer assessed as compound remaining measured after 17 hrs by UPLC; type: physicochemical; settings: pH 10, 17 h
How it was run: (§2)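 The ester was incubated in buffer at pH 7.4 or pH 10. Remaining ester and the hydrolysed carboxylic acid were followed over time by UPLC, at time points out to 82 h.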

Rattus norvegicus [4] = assay: Induction of capillary leakage in Lewis rat Evans blue dye lung leakage model assessed as thorax fluid level at 30 mg/kg, po bid measured after 24 hrs relative to untreated control; type: organism-based; parameters: dose 30 mg/kg, route oral; settings: in vivo; how it was run: as §1
Rattus norvegicus [5] = assay: Increase in allograft survival in stringent Dark Agouti to Lewis rat heterotopic vascular heart allotransplantation model assessed as improvement in histological changes at 30 mg/kg, po bid coadministered with 0.3 mg/kg, qd everolimus by hematoxylin and eosin staining; type: functional, organism-based
How it was run: (§3)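 DA donor hearts were grafted into Lewis recipients. Treatment started 3 days before transplantation: prodrug 30 mg/kg po b.i.d. (PEG200/water, pH 5) alone or with sotrastaurin 10 mg/kg po b.i.d. or everolimus 0.3 mg/kg po q.d. Grafts were followed to rejection or up to 50 days. Allografts were formalin-fixed, cut at 3 μm, stained with H&E and trichrome, and scored for rejection. Lymphocytes were counted weekly before dosing, and body weight was monitored.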

[6] = Stability in pH 7.4 buffer assessed as compound hydrolysis measured after 49 hrs by UPLC; type: physicochemical; settings: read-out: Drug degradation; how it was run: as §2
Rattus norvegicus [7] = assay: Toxicity in stringent Dark Agouti to Lewis rat heterotopic vascular heart allotransplantation model assessed as compound tolerance at 30 mg/kg, po bid; type: organism-based; parameters: dose 30 mg/kg, route oral; settings: in vivo; how it was run: as §3
Rattus norvegicus [8] = assay: Induction of capillary leakage in Lewis rat Evans blue dye lung leakage model assessed as thorax fluid level at 30 mg/kg, po bid measured after 6 hrs relative to untreated control; type: organism-based; parameters: dose 30 mg/kg, route oral; settings: in vivo; how it was run: as §1
Rattus norvegicus [9] = assay: Reduction in peripheral blood lymphocytes in Lewis rat assessed as remaining circulating lymphocytes level at 30 mg/kg, po, qd for 5 days by automated hematology analyzer; type: functional
How it was run: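 Male Lewis rats were dosed daily at 30 mg/kg po for 5 days. Blood lymphocytes were counted on an automated hematology analyzer once a day, before the next dose, and expressed relative to the pretreatment baseline.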

[10] = Stability in pH 7.4 buffer assessed as compound hydrolysis measured after 82 hrs by UPLC; type: physicochemical; settings: pH 7.4, 82 h; how it was run: as §2

## COC(=O)[C@H](CCN(C)C)N(C)C(=O)c1c(C)cc(-c2cccc(NS(=O)(=O)c3cc(C)c(Cl)cc3C)c2)cc1C
Rattus norvegicus [1]
  fold change (FC): 3
Rattus norvegicus [2]
  Activity: Non-toxic
[3]
  Stability: Unstable
Rattus norvegicus [4]
  Activity: 2 mL
Rattus norvegicus [5]
  Activity: Active
[6]
  degraded at 49 h: 85%
Rattus norvegicus [7]
  Activity: Non-toxic
Rattus norvegicus [8]
  Activity: 1 mL
Rattus norvegicus [9]
  Activity: 20%
[10]
  Stability: Unstable
